The source made the active and inactive calls. The calls are words filed in the database; no cut-off is given here.
Legend:
[1] = target: 3',5'-cyclic-AMP phosphodiesterase 4B (Homo sapiens) (UniProt Q07343); test: Inhibition of PDE4B expressed in Sf9 cells using cAMP as substrate preincubated for 15 mins prior substrate addition measured after 1 hr by luminescence-based spectrophotometry
How it was run: (§1)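 10 ng PDE4B enzyme (isolated from Sf9 cells) was preincubated 15 min with compound or DMSO vehicle, then incubated 1 h with 5 µM cAMP using a PDElight HTS cAMP phosphodiesterase kit. The reaction was stopped, then developed with detection reagent for 10 min in the dark. Luminescence (RLU) was read, and % inhibition was calculated as (RLU vehicle − RLU inhibitor)/RLU vehicle × 100.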

[2] = target: 3',5'-cyclic-AMP phosphodiesterase 4B (Homo sapiens) (UniProt Q07343); test: Inhibition of PDE4B expressed in Sf9 cells using cAMP as substrate at 30 uM preincubated for 15 mins prior substrate addition measured after 1 hr by luminescence-based spectrophotometry; how it was run: as §1
[3] = target: 3',5'-cyclic-AMP phosphodiesterase 4D (Homo sapiens) (UniProt Q08499); test: Inhibition of PDE4D2 using cAMP as substrate at 30 uM preincubated for 15 mins prior substrate addition measured after 1 hr by luminescence-based spectrophotometry
3',5'-cyclic-AMP phosphodiesterase 4D (Homo sapiens), sequence (Q08499 whole entry): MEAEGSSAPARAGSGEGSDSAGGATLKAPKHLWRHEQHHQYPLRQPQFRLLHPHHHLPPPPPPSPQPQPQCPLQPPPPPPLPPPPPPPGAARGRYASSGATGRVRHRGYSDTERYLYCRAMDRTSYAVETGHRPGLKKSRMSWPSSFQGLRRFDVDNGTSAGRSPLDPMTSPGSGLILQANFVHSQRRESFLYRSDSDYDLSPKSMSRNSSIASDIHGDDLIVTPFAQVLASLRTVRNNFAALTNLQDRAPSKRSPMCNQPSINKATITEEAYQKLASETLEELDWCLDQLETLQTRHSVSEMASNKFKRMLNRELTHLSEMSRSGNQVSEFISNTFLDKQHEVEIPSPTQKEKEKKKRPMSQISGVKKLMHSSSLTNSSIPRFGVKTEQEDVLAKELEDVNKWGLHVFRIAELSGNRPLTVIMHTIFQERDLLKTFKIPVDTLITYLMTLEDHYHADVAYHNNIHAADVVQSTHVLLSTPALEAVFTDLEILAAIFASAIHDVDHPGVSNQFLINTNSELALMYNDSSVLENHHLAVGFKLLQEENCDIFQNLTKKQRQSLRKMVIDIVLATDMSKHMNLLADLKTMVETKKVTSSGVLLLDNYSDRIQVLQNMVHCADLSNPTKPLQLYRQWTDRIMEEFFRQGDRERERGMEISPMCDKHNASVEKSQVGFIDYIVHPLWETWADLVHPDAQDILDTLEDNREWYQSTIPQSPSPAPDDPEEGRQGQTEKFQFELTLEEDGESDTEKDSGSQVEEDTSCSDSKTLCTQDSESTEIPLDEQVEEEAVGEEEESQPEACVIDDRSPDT

[4] = Ratio of inhibition of PDE4B over inhibition of PDE4D2

3',5'-cyclic-AMP phosphodiesterase 4B (Homo sapiens), sequence (Q07343 whole entry): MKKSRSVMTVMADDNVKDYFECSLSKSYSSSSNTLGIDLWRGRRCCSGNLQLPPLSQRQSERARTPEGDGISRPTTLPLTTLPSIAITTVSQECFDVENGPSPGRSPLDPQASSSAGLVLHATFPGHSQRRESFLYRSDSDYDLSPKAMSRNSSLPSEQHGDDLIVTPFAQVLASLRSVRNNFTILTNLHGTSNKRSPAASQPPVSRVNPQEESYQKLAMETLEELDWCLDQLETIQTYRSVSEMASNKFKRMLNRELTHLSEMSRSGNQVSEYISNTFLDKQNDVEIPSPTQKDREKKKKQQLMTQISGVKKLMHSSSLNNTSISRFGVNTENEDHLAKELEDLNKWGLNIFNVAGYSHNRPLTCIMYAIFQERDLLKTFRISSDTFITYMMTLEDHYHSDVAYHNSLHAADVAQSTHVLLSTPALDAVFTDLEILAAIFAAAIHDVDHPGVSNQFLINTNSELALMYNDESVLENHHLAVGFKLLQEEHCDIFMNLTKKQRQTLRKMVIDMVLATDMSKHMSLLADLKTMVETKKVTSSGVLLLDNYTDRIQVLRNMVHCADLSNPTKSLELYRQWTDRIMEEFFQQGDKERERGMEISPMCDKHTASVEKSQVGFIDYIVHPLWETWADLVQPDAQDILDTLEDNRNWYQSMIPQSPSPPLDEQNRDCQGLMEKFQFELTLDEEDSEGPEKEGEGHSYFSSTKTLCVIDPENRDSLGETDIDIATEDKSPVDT

Row | SMILES | inhibition [1] | inhibition [2] [%] | inhibition [3] [%] | Ratio [4]
1 | Cc1nn(C)c(C)c1C#Cc1ccccc1 | Active |  |  | 
2 | CCOC(=O)c1nn(C)c(-c2cccc(Cl)c2)c1C#CC(C)(C)O |  | 67.3 |  | 
3 | CCOC(=O)c1n[nH]c(-c2cccc(Cl)c2)c1C#Cc1ccccc1 |  | 70 | 20 | 2
4 | Cc1c(C#Cc2ccccc2)cnn1C | Active |  |  | 
5 | CCOC(=O)c1nn(C)c(-c2cccc(Cl)c2)c1C#CCO |  | 69.1 |  | 
6 | CCOC(=O)c1nn(C)c(-c2cccc(Cl)c2)c1C#CCCCC#N | Dose-dependent effect | 73.4 | 20 | 2

The remaining lines, values ahead:

Row | inhibition [1] | inhibition [2] [%] | inhibition [3] [%] | Ratio [4] | SMILES
7 |  | 71.1 | 20 | 2 | CCOC(=O)c1n[nH]c(-c2cccc(Cl)c2)c1C#CCCCC#N
8 |  | 65.1 |  |  | CCOC(=O)c1n[nH]c(-c2cccc(Cl)c2)c1C#CCCO
9 |  | 21.1 |  |  | CCOC(=O)c1n[nH]c(-c2cccc(Cl)c2)c1C#CC1(O)CCCCC1
10 |  | 59.2 |  |  | CCOC(=O)c1nn(C)c(-c2cccc(Cl)c2)c1C#CCCO
11 |  | 70 | 20 | 2 | CCOC(=O)c1n[nH]c(-c2cccc(Cl)c2)c1C#CC(C)(C)O
12 |  | 68.1 |  |  | CCOC(=O)c1n[nH]c(-c2cccc(Cl)c2)c1C#CCO
